{"source": "ChEMBL document CHEMBL4765435", "about": "“Synthesis and in vitro anti-bladder cancer activity evaluation of quinazolinyl-arylurea derivatives” (Eur J Med Chem, 2020)", "key": {"T-24 [1]": {"tested_on": "T-24", "assay": "Induction of ferroptosis in human T-24 cells assessed as cellular GPx4 level at 12 uM by HPLC-EC analysis (reference value: 1.71 +/- 0.07 U/mg)", "type": "functional"}, "T-24 [2]": {"tested_on": "T-24", "assay": "Induction of apoptosis in human T-24 cells assessed as early apoptotic cells at 6 uM incubated for 8 hrs by annexin V-FITC and PI staining based flow cytometry analysis (reference value: 3.37 %)", "type": "functional"}, "T-24 [3]": {"tested_on": "T-24", "assay": "Induction of ferroptosis in human T-24 cells assessed as downregulation of xCT at 6 to 8 uM in presence of Fer-1 by Western blot analysis", "type": "functional, cell-based", "settings": "dose 6-8 µM"}, "T-24 [4]": {"tested_on": "T-24", "assay": "Induction of apoptosis in human T-24 cells assessed as increase in vZAD-reduced caspase-8 activation pretreated with vZAD for 1 hr followed by compound addition and measured upto 8 hrs by Western blot analysis", "type": "functional, cell-based", "settings": "dose 2-10 µM, time hrs <=8"}, "MGC-803": {"tested_on": "MGC-803", "assay": "Antiproliferative activity against human MGC-803 cells assessed as reduction in cell viability incubated for 72 hrs by MTT assay", "type": "functional, cell-based", "settings": "MGC-803, 72 h"}, "T-24 [5]": {"tested_on": "T-24", "assay": "Induction of ROS accumulation in human T-24 cells at 8 uM incubated for 16 hrs by DCFH-DA dye based luminescence spectrometry relative to control", "type": "functional", "how_it_was_run": "(§1)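 T24 cells loaded with the DCF probe after exposure to 4, 8 or 12 μM, sampled at times up to 16 h. Intracellular DCF fluorescence is quantified on a luminescence spectrometer and expressed as % of the negative control.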"}, "T-24 [6]": {"tested_on": "T-24", "assay": "Induction of autophagy in human T-24 cells assessed as increase in LC3B-II/LC3B-I ratio by Western blot analysis", "type": "functional, cell-based", "how_it_was_run": "(§2)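 Western blot of LC3B-I and LC3B-II in T24 lysates after treatment at 6, 8, 10 and 12 µM alongside an untreated control. LC3B-II level and the LC3B-II/I band ratio are reported.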"}, "T-24 [7]": {"tested_on": "T-24", "assay": "Induction of autophagy in human T-24 cells assessed as decrease in Akt phosphorylation at 6 to 12 uM incubated for 12 hrs in presence of IGF-1 by Western blot analysis", "type": "functional, cell-based", "settings": "dose 6-12 µM"}, "T-24 [8]": {"tested_on": "T-24", "assay": "Induction of apoptosis in human T-24 cells assessed as late apoptotic cells at 6 uM in presence of vZAD incubated for 8 hrs by annexin V-FITC and PI staining based flow cytometry analysis (reference value: 1.71 %)", "type": "functional"}, "T-24 [9]": {"tested_on": "T-24", "assay": "Induction of autophagy in human T-24 cells assessed as LC3BII/LC3B1 ratio at 10 uM by Western blot analysis (reference value: 0.89 +/- 0.05)", "type": "functional"}, "T-24 [10]": {"tested_on": "T-24", "assay": "Induction of ferroptosis in human T-24 cells assessed as downregulation of FTH1 by Western blot analysis", "type": "functional, cell-based", "settings": "dose 6-12 µM"}, "T-24 [11]": {"tested_on": "T-24", "assay": "Induction of apoptosis in human T24 cells assessed as increase in cytoC release at 2 to 6 uM measured upto 8 hrs by Western blot analysis", "type": "functional, cell-based", "settings": "dose 2-6 µM, time hrs <=8"}, "T-24 [12]": {"tested_on": "T-24", "assay": "Induction of apoptosis in human T-24 cells at 3 uM incubated for 8 hrs by Hoechst and PI staining based fluorescence microscopic analysis", "type": "functional, cell-based", "settings": "TDE = time-dependent effect"}, "T-24 [13]": {"tested_on": "T-24", "assay": "Induction of autophagy in human T-24 cells assessed as increase in ULK1 phosphorylation incubated for 12 hrs by Western blot analysis", "type": "functional, cell-based", "settings": "dose 6-12 µM"}, "T-24 [14]": {"tested_on": "T-24", "assay": "Induction of apoptosis in human T-24 cells assessed as late apoptotic cells at 6 uM incubated for 8 hrs by annexin V-FITC and PI staining based flow cytometry analysis (reference value: 1.71 %)", "type": "functional"}, "T-24 [15]": {"tested_on": "T-24", "assay": "Induction of apoptosis in human T-24 cells assessed as downregulation of Bcl-xl at 2 to 6 uM measured upto 8 hrs by Western blot analysis", "type": "functional, cell-based", "settings": "dose 2-6 µM, time hrs <=8"}, "T-24 [16]": {"tested_on": "T-24", "assay": "Induction of apoptosis in human T-24 cells assessed as late apoptotic cells at 3 uM in presence of vZAD incubated for 8 hrs by annexin V-FITC and PI staining based flow cytometry analysis (reference value: 1.71 %)", "type": "functional"}, "T-24 [17]": {"tested_on": "T-24", "assay": "Induction of ferroptosis in human T-24 cells assessed as increase in intracellular iron level at 12 uM by ICP-MS analysis (reference value: 860.2 +/- 62.3 pg)", "type": "functional"}, "T-24 [18]": {"tested_on": "T-24", "assay": "Induction of autophagy in human T-24 cells assessed as effect on Akt level at 6 to 12 uM incubated for 12 hrs by Western blot analysis", "type": "functional, cell-based", "settings": "dose 6-12 µM"}, "T-24 [19]": {"tested_on": "T-24", "assay": "Induction of ferroptosis in human T-24 cells assessed as downregulation of xCT by Western blot analysis", "type": "functional, cell-based", "settings": "dose 6-12 µM"}, "T-24 [20]": {"tested_on": "T-24", "assay": "Induction of mitochondrial membrane potential disruption in human T-24 cells assessed as ratio of green/red fluorescence intensity at 8 uM by JC-1 dye based confocal laser scanning microscopic analysis", "type": "functional, cell-based"}, "Bel-7402": {"tested_on": "Bel-7402", "assay": "Antiproliferative activity against human Bel-7402 cells assessed as reduction in cell viability incubated for 72 hrs by MTT assay", "type": "functional, cell-based", "settings": "Bel-7402, 72 h"}, "T-24 [21]": {"tested_on": "T-24", "assay": "Induction of ferroptosis in human T-24 cells assessed as cellular GPx4 level at 8 uM by HPLC-EC analysis (reference value: 1.71 +/- 0.07 U/mg)", "type": "functional"}, "T-24 [22]": {"tested_on": "T-24", "assay": "Induction of mitochondrial membrane potential disruption in human T-24 cells assessed as ratio of green/red fluorescence intensity at 4 uM by JC-1 dye based flow cytometry analysis (reference value: 0.29 +/- 0.04)", "type": "functional"}, "T-24 [23]": {"tested_on": "T-24", "assay": "Induction of autophagy in human T-24 cells assessed as LC3BII/LC3B1 ratio at 12 uM by Western blot analysis (reference value: 0.89 +/- 0.05)", "type": "functional"}, "T-24 [24]": {"tested_on": "T-24", "assay": "Induction of mitochondrial membrane potential disruption in human T-24 cells assessed as ratio of green/red fluorescence intensity at 12 uM by JC-1 dye based flow cytometry analysis (reference value: 0.29 +/- 0.04)", "type": "functional"}, "T-24 [25]": {"tested_on": "T-24", "assay": "Induction of autophagy in human T-24 cells assessed as decrease in p62 level at 6 uM in presence of rapamycin incubated for 12 hrs by Western blot analysis", "type": "functional, cell-based"}, "T-24 [26]": {"tested_on": "T-24", "assay": "Induction of ferroptosis in human T-24 cells assessed as cellular GPx4 level at 1 uM by HPLC-EC analysis (reference value: 1.71 +/- 0.07 U/mg)", "type": "functional"}, "T-24 [27]": {"tested_on": "T-24", "assay": "Induction of apoptosis in human T-24 cells assessed as necrotic cells at 3 uM incubated for 8 hrs by annexin V-FITC and PI staining based flow cytometry analysis (reference value: 0.84 %)", "type": "functional"}, "T-24 [28]": {"tested_on": "T-24", "assay": "Induction of ROS accumulation in human T-24 cells at 12 uM incubated for 16 hrs by DCFH-DA dye based luminescence spectrometry relative to control", "type": "functional", "how_it_was_run": "as §1"}, "T-24 [29]": {"tested_on": "T-24", "assay": "Induction of apoptosis in human T-24 cells assessed as necrotic cells at 3 uM in presence of vZAD incubated for 8 hrs by annexin V-FITC and PI staining based flow cytometry analysis (reference value: 0.84 %)", "type": "functional"}, "T-24 [30]": {"tested_on": "T-24", "assay": "Induction of ferroptosis in human T-24 cells assessed as reduction in HSB1 phosphorylation at 6 to 12 uM by Western blot analysis", "type": "functional, cell-based", "settings": "dose 6-12 µM"}, "T-24 [31]": {"tested_on": "T-24", "assay": "Induction of autophagy in human T-24 cells assessed as increase in LC3B-II level by Western blot analysis", "type": "functional, cell-based", "how_it_was_run": "as §2"}, "T-24 [32]": {"tested_on": "T-24", "assay": "Induction of autophagy in human T-24 cells assessed as decrease in ULK1 level at 6 to 12 uM incubated for 12 hrs by Western blot analysis", "type": "functional, cell-based", "settings": "dose 6-12 µM"}}, "note": "Active and inactive are the calls of the source. No cut-off for these calls is given here.", "data": [{"smiles": "O=C(Nc1cccc(CNc2ncnc3ccccc23)c1)Nc1ccc(Cl)c(Cl)c1", "values": [{"measurement": "Activity", "setting": "T-24 [1]", "result": 1.27, "unit": "U/mg"}, {"measurement": "Activity", "setting": "T-24 [2]", "result": 26.6, "unit": "%"}, {"measurement": "Activity", "setting": "T-24 [3]", "result": "Active"}, {"measurement": "Activity", "setting": "T-24 [4]", "result": "Dose-dependent effect"}, {"measurement": "IC50", "setting": "MGC-803", "result": 5.21, "unit": "µM"}, {"measurement": "Activity", "setting": "T-24 [5]", "result": 213.3, "unit": "%"}, {"measurement": "Activity", "setting": "T-24 [6]", "result": "Dose-dependent effect"}, {"measurement": "Activity", "setting": "T-24 [7]", "result": "inactive"}, {"measurement": "Activity", "setting": "T-24 [8]", "result": 6.64, "unit": "%"}, {"measurement": "fold change (FC)", "setting": "T-24 [9]", "result": 6.38}, {"measurement": "Activity", "setting": "T-24 [10]", "result": "Dose-dependent effect"}, {"measurement": "Activity", "setting": "T-24 [11]", "result": "Active"}, {"measurement": "Activity", "setting": "T-24 [12]", "result": "Tde"}, {"measurement": "Activity", "setting": "T-24 [13]", "result": "Active"}, {"measurement": "Activity", "setting": "T-24 [14]", "result": 4.47, "unit": "%"}, {"measurement": "Activity", "setting": "T-24 [15]", "result": "Active"}, {"measurement": "Activity", "setting": "T-24 [16]", "result": 3.11, "unit": "%"}, {"measurement": "Activity", "setting": "T-24 [17]", "result": 1758.3, "unit": "pg"}, {"measurement": "Activity", "setting": "T-24 [18]", "result": "Active"}, {"measurement": "Activity", "setting": "T-24 [19]", "result": "Dose-dependent effect"}, {"measurement": "Activity", "setting": "T-24 [20]", "result": "Active"}, {"measurement": "IC50", "setting": "Bel-7402", "result": 5.77, "unit": "µM"}, {"measurement": "Activity", "setting": "T-24 [21]", "result": 1.49, "unit": "U/mg"}, {"measurement": "fold change (FC)", "setting": "T-24 [22]", "result": 0.69}, {"measurement": "fold change (FC)", "setting": "T-24 [23]", "result": 7.79}, {"measurement": "fold change (FC)", "setting": "T-24 [24]", "result": 29.4}, {"measurement": "Activity", "setting": "T-24 [25]", "result": "Active"}, {"measurement": "Activity", "setting": "T-24 [26]", "result": 1.9, "unit": "U/mg"}, {"measurement": "Activity", "setting": "T-24 [27]", "result": 3.89, "unit": "%"}, {"measurement": "Activity", "setting": "T-24 [28]", "result": 238.4, "unit": "%"}, {"measurement": "Activity", "setting": "T-24 [29]", "result": 1.86, "unit": "%"}, {"measurement": "Activity", "setting": "T-24 [30]", "result": "Active"}, {"measurement": "Activity", "setting": "T-24 [31]", "result": "Dose-dependent effect"}, {"measurement": "Activity", "setting": "T-24 [32]", "result": "Active"}]}]}
